From ChEMBL document CHEMBL4138193, “Novel indole and triazole based hybrid molecules exhibit potent anti-adipogenic and antidyslipidemic activity by activating Wnt3a/β-catenin pathway” (Eur J Med Chem, 2018)
Active and inactive are the calls of the source. No cut-off for these calls is given here.

Columns and labels:
Syrian golden hamster [1] = experiment: Anti-dyslipidemic activity in high fat diet-induced dyslipidemia Syrian Golden hamster model assessed as reduction in serum LDL levels at 100 mg/kg, po administered for 1 week followed by overnight fasting post last dose by clinical bio-analyzer analysis; format: functional, organism-based; settings: Mesocricetus auratus
Procedure, shortened: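 Male Syrian golden hamsters (8–10 wk, 100–120 g), 4 per group, given 45% kcal HFD for 4 days, then 100 mg/kg p.o. in 0.5% NaCMC daily for one week alongside HFD. Blood taken from retro-orbital plexus after overnight fast. TG, HDL, LDL, ALT, AST measured on a clinical bio-analyzer and NEFA by kit. Mean ± SEM, one-way ANOVA with Bonferroni.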

Mus musculus [2] = species: Mus musculus; experiment: Activation of Wnt3a/beta-catenin in differentiated mouse 3T3L1 cells assessed as down-regulation of PPARgamma mRNA expression at 20 uM by qRT-PCR analysis
Procedure, shortened: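 3T3-L1 cells differentiated with IBMX/dexamethasone/insulin media with or without 20 µM compound over the differentiation period. RNA extracted with TRIZOL, 500 ng reverse-transcribed to cDNA, then quantitative real-time PCR. Three independent experiments run in triplicate, mean ± SD, one-way ANOVA with Bonferroni posttest.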

Homo sapiens = species: Homo sapiens; experiment: Anti-adipogenic activity in human differentiated MSC assessed as reduction in lipid accumulation at 5 to 20 uM after 20 mins by Oil Red O absorbance method; format: functional
Procedure, shortened: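 C3H10T1/2 or human MSC differentiated with IBMX/insulin/dexamethasone media containing 5, 10 or 20 µM compound. Cells stained with Oil red O (0.36% in 60% isopropanol, 20 min), dye extracted with isopropanol, absorbance read at 492 nm. n=3, mean ± SD, Student t test against MDI group.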

Mus musculus [3] = species: Mus musculus; experiment: Activation of Wnt3a/beta-catenin in mouse 3T3L1 cells assessed as down-regulation of CDK4 expression at 20 uM after 16 to 24 hrs by Western blot analysis; format: cell-based
Procedure, shortened: (§1)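 3T3-L1 cells given MDI differentiation media (0.5 mM IBMX, 5 µg/ml insulin, 250 nM dexamethasone) with or without 20 µM compound. Proteins isolated at 16 and 24 h and probed by Western blot for CDK2, CDK4, CDK6, cyclin D1 and D3. Densitometry normalized to actin, n=3, mean ± SD, Student t test.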

3T3-L1 = experiment: Cell cycle arrest in mouse 3T3L1 cells assessed as accumulation at G1/S phase at 20 uM after 24 hrs in presence of beta-catenin/TCF complex inhibitor FH353 by propidium iodide-staining based flow cytometry; format: functional
Procedure, shortened: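 3T3-L1 cells exposed to 20 µM with or without FH353 (10 µM) in differentiation medium for 16 and 24 hr. Cells fixed in ice-cold 70% ethanol, stained with PI (40 µg/ml, RNase A buffer, 30 min, room temperature) and analysed by flow cytometry; representative of three experiments.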

Syrian golden hamster [4] = experiment: Induction of reverse cholestrol transport in high fat diet-induced dyslipidemia Syrian Golden hamster model assessed as decrease in CETP mRNA expression in liver at 100 mg/kg, po administered for 1 week by qRT-PCR analysis; format: functional, organism-based; settings: Mesocricetus auratus
Mus musculus [5] = species: Mus musculus; experiment: Activation of Wnt3a/beta-catenin in differentiated mouse 3T3L1 cells assessed as down-regulation of AP2 protein expression at 20 uM after 16 to 24 hrs by Western blot analysis
Procedure, shortened: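 3T3-L1 preadipocytes grown to confluence in high-glucose DMEM/10% FBS, then given differentiation media (0.5 mM IBMX, 5 µg/ml insulin, 250 nM dexamethasone) with or without 20 µM compound. Protein isolated at set time points, lysed with protease/phosphatase inhibitors, BCA-quantified, resolved by 8–12% SDS-PAGE, immunoblotted with ECL detection. β-actin loading control, densitometry normalized to actin, n=3.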

Syrian golden hamster [6] = experiment: Induction of reverse cholestrol transport in high fat diet-induced dyslipidemia Syrian Golden hamster model assessed as increase in ABCA1 mRNA expression in eWAT at 100 mg/kg, po administered for 1 week by qRT-PCR analysis; format: functional, organism-based; settings: Mesocricetus auratus
Syrian golden hamster [7] = experiment: Induction of reverse cholestrol transport in high fat diet-induced dyslipidemia Syrian Golden hamster model assessed as reduction in liver weight at 100 mg/kg, po administered for 1 week; format: functional, organism-based; settings: Mesocricetus auratus
Procedure, shortened: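 Male Syrian Golden hamsters on 45% kCal HFD, dosed 100 mg/kg p.o. in 0.5% NaCMC for one week, 4 per group. Food intake and body weight recorded daily. At the end, animals were saline-perfused and liver and eWAT were excised and weighed. Paraffin sections stained with H&E and imaged at 20x.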

Mus musculus [8] = species: Mus musculus; experiment: Activation of Wnt3a/beta-catenin in mouse 3T3L1 cells assessed as down-regulation of CDK2 expression at 20 uM after 16 to 24 hrs by Western blot analysis; format: cell-based; procedure, shortened: as §1
Syrian golden hamster [9] = experiment: Anti-dyslipidemic activity in high fat diet-induced dyslipidemia Syrian Golden hamster model assessed as reduction in serum triglycerides levels at 100 mg/kg, po administered for 1 week followed by overnight fasting post last dose by clinical bio-analyzer analysis; format: functional, organism-based; settings: Mesocricetus auratus
Procedure, shortened: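 Male Syrian Golden hamsters (8-10 weeks, 100-120 g), 4 per group, given 45% kCal high fat diet for 4 days, then HFD plus oral dosing in 0.5% w/v NaCMC for one week. After an overnight fast, blood was taken from the retro-orbital plexus under anesthesia and serum was analysed on a clinical bio-analyzer. Mean ± SEM; one-way ANOVA with Bonferroni post-test.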

- Activity (Mus musculus [2]): Active
- Activity (Mus musculus [5]): Active
Compound: Cc1ccc(S(=O)(=O)N(Cc2cn(Cc3cccc(F)c3F)nn2)Cc2cn(S(=O)(=O)c3ccc(C)cc3)c3ccccc23)cc1
- Activity (Syrian golden hamster [1]): Active
- Activity (Homo sapiens): Active
- Activity (Mus musculus [3]): Active
- Activity (3T3-L1): inactive
- Activity (Syrian golden hamster [4]): Active
- Activity (Syrian golden hamster [6]): Active
- Activity (Syrian golden hamster [7]): Active
- Activity (Mus musculus [8]): Active
- Activity (Syrian golden hamster [9]): Active
